Source: PubChem BioAssay
PGE2 EP2 inh = human EP2 receptor antagonists, primary screen, TR-FRET cAMP, C6 glioma cells; Prostaglandin E2 receptor EP2 subtype (Homo sapiens), P43116; C6 glioma cells expressing human EP2; cells stimulated with saturating PGE2; inhibition, % at 25 µM; 260,000 compounds, 0.52% hits; AID 1422, 2008;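 active = percent inhibition above 40 after rounding to a whole number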;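 note: rat C6 glioma host cells with rolipram phosphodiesterase inhibitor present; the protocol text gives 20 µM as final concentration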
NPY-Y2 PAM-ag = NPY-Y2 potentiators or agonists, primary screen, cell-based; cells expressing NPY-Y2, potentiator/agonist read-out; activation, % at 3.6 µM; 220,000 compounds, 0.45% hits; AID 1359, 2008; in the data active = activation above about 27%;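 note: cells stimulated with NPY near EC25 plus isoproterenol at EC100; 0% = vehicle plus submaximal agonist and 100% = vehicle plus saturating agonist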
Target sequence (P49146 whole entry, looked up): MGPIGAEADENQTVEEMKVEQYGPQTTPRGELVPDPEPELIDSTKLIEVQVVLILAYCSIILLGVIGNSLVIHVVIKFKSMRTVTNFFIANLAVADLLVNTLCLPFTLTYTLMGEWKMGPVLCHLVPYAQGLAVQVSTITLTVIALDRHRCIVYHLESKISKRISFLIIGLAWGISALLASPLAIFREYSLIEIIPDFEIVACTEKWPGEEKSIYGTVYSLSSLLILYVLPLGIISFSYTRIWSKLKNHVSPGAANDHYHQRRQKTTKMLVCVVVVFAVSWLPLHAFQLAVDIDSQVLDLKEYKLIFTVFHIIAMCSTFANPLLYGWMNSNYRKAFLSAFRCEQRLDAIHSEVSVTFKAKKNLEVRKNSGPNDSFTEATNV
NPY Y2 blocker = NPY-Y2 receptor antagonists, primary screen, cell-based; NPY-Y2 expressing cells, antagonist mode; 140,000 compounds, 0.99% hits; Neuropeptide Y receptor type 2 (Homo sapiens), P49146; AID 793, 2007; inhibition, % at 2.7 µM; in the data active = inhibition above about 17%;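 note: 0% = vehicle with agonist challenge and 100% = reference antagonist with challenge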
NPY Y1 blocker = NPY-Y1 receptor antagonists, primary screen, cell-based; 200,000 compounds, 1% hits; inhibition, % at 3.6 µM; AID 1040, 2008; Neuropeptide Y receptor type 1 (Homo sapiens), P25929; HEK293-CNG Y1 cells, membrane potential fluorescence; NPY at EC95, then isoproterenol;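 active = inhibition above the campaign mean inhibition of all tested compounds plus 3 SD, cut at about 20% in these data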;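 note: 0% = DMSO wells given NPY plus isoproterenol and 100% = isoproterenol alone without NPY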
Target sequence (P25929 whole entry, looked up): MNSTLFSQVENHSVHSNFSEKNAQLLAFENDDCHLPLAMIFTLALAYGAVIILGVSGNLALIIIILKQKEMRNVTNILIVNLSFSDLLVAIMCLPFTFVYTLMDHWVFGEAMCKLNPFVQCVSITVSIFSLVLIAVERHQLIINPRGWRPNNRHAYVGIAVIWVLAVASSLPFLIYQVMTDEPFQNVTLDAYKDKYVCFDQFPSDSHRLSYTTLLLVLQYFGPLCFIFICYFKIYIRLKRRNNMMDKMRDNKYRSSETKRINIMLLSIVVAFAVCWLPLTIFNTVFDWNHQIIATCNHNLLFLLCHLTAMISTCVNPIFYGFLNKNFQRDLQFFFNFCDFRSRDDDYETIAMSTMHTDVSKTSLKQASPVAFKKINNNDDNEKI
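System: HEK293 cells with Y1 receptor plus CNG channel / Probe or stimulus: NPY 25 nM then isoproterenol 1 µM plus Ro 20-1724 25 µM / Compound: one concentration, 3.6 µM, in 0.4% DMSO / Schedule: compound incubation 1 h at room temperature, readout 45 min post-stimulation / Measured by: membrane potential fluorescence / Read-out: % inhibition of NPY effect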
EP2 modulator = EP2 receptor modulators, cAMP readout, primary screen, cell-based, HTRF cAMP, PGE2 stimulation; EP2-expressing cells, cAMP HTRF FRET, PGE2 co-stimulation; induction, % at 25 µM; 260,000 compounds, 0.83% hits; AID 940, 2007;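 active = compounds whose cAMP rise, as percent of the full-agonist control response, exceeds 60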;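 note: rat C6 glioma line stably carrying human EP2 under a CMV promoter; the protocol text gives 20 µM as final concentration; 100% = response of wells given 1 µM PGE2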
NPY-Y1 PAM-ag = NPY-Y1 receptor potentiators or agonists, primary screen, cell-based. Neuropeptide Y receptor type 1 (Homo sapiens), P25929. NPY-Y1 expressing cells, potentiator/agonist activation. activation, % at 3.6 µM. 220,000 compounds, 0.37% hits. AID 1304, 2008; in the data active = activation above about 33%, passing the limit was not always enough;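 note: cells stimulated with NPY at EC10 then isoproterenol at EC100; 0% = low agonist plus stimulus and 100% = saturating agonist plus stimulus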
NPY-Y2 confirm = NPY-Y2 potentiators or agonists, confirmation, cell-based; 450 compounds, 20% hits; shares compounds with NPY-Y2 PAM-ag; AID 1539, 2009; cell-based NPY-Y2 potentiator/agonist assay; activation, % at 3.6 µM; in the data active = activation above about 33%
NPY-Y1 counter = NPY-Y1 potentiators or agonists, counter-screen for NPY-Y2 potentiator project, cell-based, fluorescence | shares compounds with NPY-Y2 PAM-ag | Y1 HEK293-CNG cells, membrane potential fluorescence | activation, % at 3.6 µM | 450 compounds, 20% hits | AID 1651, 2009; in the data active = activation above about 45%;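 note: cells stimulated with submaximal NPY then isoproterenol with phosphodiesterase inhibitor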
NPY-Y1 agonist 2 = NPY-Y1 direct agonists, selectivity assay for NPY-Y2 potentiator project, cell-based, fluorescence. shares compounds with NPY-Y2 PAM-ag. HEK293 Y1-CNGC, membrane potential fluorescence, agonism. activation, % at 3.6 µM. 450 compounds, 37% hits. AID 1702, 2009;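 active = activation above the mean of DMSO-only control wells plus 3 SD, cut at about 18% in these data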;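 note: cells stimulated with 1 µM isoproterenol plus the PDE inhibitor Ro 20-1724; 0% = isoproterenol with DMSO and no NPY and 100% = 40 nM NPY; Y1 agonists lower the membrane potential dye signal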
CNGC inh = CNGC cAMP sensor activity inhibitors, counter-screen for NPY-Y2 potentiator project, cell-based, HEK293-CNG parental, membrane potential fluorescence | shares compounds with NPY-Y2 PAM-ag | inhibition, % at 3.6 µM | 450 compounds, 32% hits | AID 1703, 2009 | isoproterenol cAMP;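 active = inhibition above the control-well mean plus 3 SD of those wells, cut at about 22% in these data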;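 note: 0% = DMSO with isoproterenol and 100% = DMSO without isoproterenol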
Y2 agonist ctr = NPY-Y2 direct agonists, counter-screen for NPY-Y2 potentiator project, cell-based, fluorescence | shares compounds with NPY-Y2 PAM-ag | activation, % at 3.6 µM | 450 compounds, 56% hits | HEK293 Y2/CNGC cells, membrane potential fluorescence, agonist mode;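 active = activation above the mean of solvent-only control wells plus 3 SD, cut at about 10% in these data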;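 note: cells stimulated by isoproterenol with no NPY added so direct agonism is tested; 0% = DMSO with isoproterenol alone and 100% = NPY at EC100 plus isoproterenol; agonism lowers probe fluorescence through less cAMP and CNG channel opening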
* marks the source's active call; other numbers are inactive results; x = no result given. Compounds with a hit are over-represented: about 2.8% of the library has one in this group of screens.

SMILES	PGE2 EP2 inh	NPY-Y2 PAM-ag	NPY Y2 blocker	NPY Y1 blocker	EP2 modulator	NPY-Y1 PAM-ag	NPY-Y2 confirm	NPY-Y1 counter	NPY-Y1 agonist 2	CNGC inh	Y2 agonist ctr
CCOC(=O)C1CCN(c2ncnc3c2cnn3-c2ccc(Cl)cc2)CC1	11	48*	9	2	8	-2	-21	-34	-7	-12	5
O=C(N/N=C/c1cccc2cccnc12)c1ccccc1O	3	38*	x	x	-30	36	22	26	15	6	12*
CCOC(=O)c1ccc(-n2c(=S)sc3c(=O)[nH]c(C)nc32)cc1	7	35*	4	-8	25	28	6	11	11	-7	12*
O=C(Nc1ccccc1N1CCCC1)c1ccccc1Cl	10	x	x	x	9	x	x	x	x	x	x
FC(F)(F)c1cnc(NNC(=S)Nc2ccc(Cl)cc2)c(Cl)c1	3	42*	5	-5	-30	38	8	-27	-14	-7	16*
COCCc1ccc(OCC(O)CNC(C)C)cc1 (stereo not drawn)	13	65*	0	-7	-21	57	38*	39	34*	8	28*
CCOc1ccc2cc3c(N)c(C(C)=O)sc3nc2c1	7	x	x	x	-20	x	x	x	x	x	x
O=C(Nc1c(Cl)cccc1Cl)c1cc2nc(-c3ccco3)cc(C(F)(F)F)n2n1	15	x	x	x	38	x	x	x	x	x	x
CC(C)C(NC(=O)c1cc2c([nH]c1=O)CCCCC2)C(=O)OC(C)(C)C (stereo not drawn)	5	x	x	x	-2	x	x	x	x	x	x
COc1ccc(Oc2ccc(/C=C/C(=O)c3ccc(O)cc3)cc2[N+](=O)[O-])cc1	26	38*	2	-4	-42	19	16	34	23*	20	11*
CC(=O)C(C)Sc1nc2c(c(=O)n(C)c(=O)n2C)n1Cc1ccc(C)cc1 (stereo not drawn)	10	x	x	x	13	x	x	x	x	x	x
O=C(NCc1cccc(Cl)c1)c1cc(COc2ccc3ncccc3c2)on1	5	37*	x	0	-60	3	-2	-29	-10	-5	-1
Cc1sc2nc(SCc3ccc(C(=O)O)cc3)n(Cc3ccco3)c(=O)c2c1C	6	56*	x	x	82*	27	24	29	32*	17	22*
COc1ccc([C@@H]2C[C@H](C(=O)NCc3ccco3)N(C)S(=O)(=O)N2)cc1OC	x	x	x	x	10	x	x	x	x	x	x
O=C(CCl)NC(=O)NC12CC3CC(CC(C3)C1)C2	10	41*	1	-13	-62	31	28	49*	35*	10	27*
CN(CCO)c1nc(N)c2c(N)nc3c(c2c1C#N)CC(=O)N3Cc1cccs1	5	40*	x	-1	-60	28	-1	-4	-14	-10	-10
Cc1cccc(OCC(=O)O/N=C(\N)Cc2cccs2)c1	17	7	5	5	6	12	x	x	x	x	x
Cc1ccc(-c2cnn(-c3cccc(C(F)(F)F)c3)c2N)cc1	2	35*	9	-2	-31	29	52*	58*	44*	32*	60*
CCCc1cc(-c2[nH]ncc2-c2ccc(C(=O)OCC)o2)c(O)cc1O	10	41*	-2	-1	17	26	20	19	10	13	22*
CN(C)S(=O)(=O)Oc1cccc(C(=O)Nc2ccc(Cl)cc2)c1	15	48*	2	-9	-54	40	-4	-36	-21	-12	-7
COc1ccc(/C=C/C(=O)NCC2CCCO2)cc1 (stereo not drawn)	13	x	x	x	-60	x	x	x	x	x	x
C=CCN1C(=O)/C(=C/c2ccc(OC(C)=O)c(OCC)c2[N+](=O)[O-])SC1=S	10	36*	x	4	-56	10	14	-5	5	2	12*
N#C/C(=N\Nc1ccc(Cl)cc1)C(N)=S	7	54*	x	x	-18	38	2	-5	-9	-6	3
CCC(C)(C(=O)NC1CCCCC1)N(CC1CCCO1)C(=O)CNC(=O)c1ccccc1 (stereo not drawn)	12	6	1	0	13	2	x	x	x	x	x
COc1ccc(S(=O)(=O)N2CCC(C(=O)Nc3cc(C)ccc3C)CC2)cc1OC	6	x	x	x	-19	x	x	x	x	x	x
SMILES	PGE2 EP2 inh	NPY-Y2 PAM-ag	NPY Y2 blocker	NPY Y1 blocker	EP2 modulator	NPY-Y1 PAM-ag	NPY-Y2 confirm	NPY-Y1 counter	NPY-Y1 agonist 2	CNGC inh	Y2 agonist ctr
CCCC(c1nnnn1CCOC)N(Cc1cc2ccc(C)cc2[nH]c1=O)C1CCCC1 (stereo not drawn)	20	x	x	x	42	x	x	x	x	x	x
COc1ccc2nc(NC(=O)c3c(Cl)cccc3Cl)sc2c1	10	x	x	x	-69	x	x	x	x	x	x
CC(C)n1c(=O)n(CC(=O)N2CCCCCC2)c2cccnc21	11	x	x	x	-21	x	x	x	x	x	x
COc1ccc(OC)c(-c2csc(N(CCCN(C)C)C(=O)c3ccccc3C)n2)c1	29	x	x	x	-44	x	x	x	x	x	x
O=C(Nc1cccc2ccccc12)c1cc2n(n1)C(C(F)(F)F)CC(c1ccco1)N2 (stereo not drawn)	9	x	x	x	-29	x	x	x	x	x	x
O=C(CCc1ccccc1O)N/N=C/c1ccc(Sc2cccc3cccnc23)o1	6	37*	-1	3	-5	39	19	36	34*	22*	22*
O=C(COc1ccc(/C=N/NS(=O)(=O)c2ccccc2)cc1)NCc1ccccc1	14	-3	1	-3	-25	0	x	x	x	x	x
COc1ccc(C)cc1NC(=O)c1ccccc1NS(=O)(=O)c1ccc(Cl)s1	13	58*	x	7	-7	-2	-6	-46	-30	-23	-11
